Measurements: ChEMBL document CHEMBL1136151, “Suzuki cross-coupling approaches to the synthesis of bioactive 3-substituted and 5-substituted-4-methoxy-6-methyl-2-pyrones” (Bioorg Med Chem Lett, 2003)

How the values were obtained:
Botrytis cinerea [1] = assay: Percent growth of Botrytis cinerea after 7 days of incubation; assay type: functional; design: concentration or dose not given beside the values
Outline: (§1)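 Fungal plate assay: pyrone dissolved in absolute EtOH at 10mg/mL and pipetted 2 cm offset from the centre of the plate containing the organism. EtOH alone served as control. Growth is recorded as percentage of the organism after 72 h and after 7 days of incubation.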

Saccharomyces cerevisiae = assay: Antimicrobial activity against Saccharomyces cerevisiae was determined after 48 hours of incubation; assay type: functional
Outline: (§2)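 Disk diffusion on yeast plates: cellulose disks carrying test compound, with an EtOH control. Incubation 48 h. The inhibition zone radius is recorded in mm.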

[2] = test system: Globisporangium mamillatum; assay: Percent growth of Pythium mammillatum after 7 days of incubation; assay type: functional; design: concentration or dose not given beside the values; outline: as §1
[3] = test system: Globisporangium mamillatum; assay: Percent growth of Pythium mammillatum after 72 hours of incubation; assay type: functional; design: concentration or dose not given beside the values; outline: as §1
Aspergillus niger [4] = assay: Percent growth of Aspergillus niger after 7 days of incubation; assay type: functional; design: concentration or dose not given beside the values; outline: as §1
Fusarium oxysporum [5] = assay: Percent growth of Fusarium oxysporum after 72 hours of incubation; assay type: functional; design: concentration or dose not given beside the values; outline: as §1
Escherichia coli = assay: Antimicrobial activity against Escherichia coli was determined after 96 hours of incubation; assay type: functional
Outline: (§3)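 Disk diffusion: cellulose disks loaded with test compound and placed on bacterial plates, with an EtOH control disk. Incubation 96 h. Read-out is the radius (mm) of the inhibition zone.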

Candida albicans = assay: Antimicrobial activity against Candida albicans was determined after 48 hours of incubation; assay type: functional; outline: as §2
Bacillus subtilis = assay: Antimicrobial activity against Bacillus subtilis was determined after 96 hours of incubation; assay type: functional; outline: as §3
[6] = test system: Schizosaccharomyces pombe; assay: Antimicrobial activity against Schizosaccharomyces pombe was determined after 48 hours of incubation; assay type: functional; outline: as §2
Staphylococcus aureus = assay: Antimicrobial activity against Staphylococcus aureus was determined after 96 hours of incubation; assay type: functional; outline: as §3
Globisporangium ultimum [7] = assay: Percent growth of Pythium ultimum after 72 hours of incubation; assay type: functional; design: concentration or dose not given beside the values; outline: as §1
Aspergillus niger [8] = assay: Percent growth of Aspergillus niger after 72 hours of incubation; assay type: functional; design: concentration or dose not given beside the values; outline: as §1
Thanatephorus cucumeris [9] = assay: Percent growth of Rhizoctonia solani after 72 hours of incubation; assay type: functional; design: concentration or dose not given beside the values; outline: as §1
Thanatephorus cucumeris [10] = assay: Percent growth of Rhizoctonia solani after 7 days of incubation; assay type: functional; design: concentration or dose not given beside the values; outline: as §1
Globisporangium ultimum [11] = assay: Percent growth of Pythium ultimum after 7 days of incubation; assay type: functional; design: concentration or dose not given beside the values; outline: as §1
Botrytis cinerea [12] = assay: Percent growth of Botrytis cinerea after 72 hours of incubation; assay type: functional; design: concentration or dose not given beside the values; outline: as §1
Fusarium oxysporum [13] = assay: Percent growth of Fusarium oxysporum after 7 days of incubation; assay type: functional; design: concentration or dose not given beside the values; outline: as §1
[14] = test system: Globisporangium mamillatum; assay: Percent growth of Pythium mammillatum after 7 days of incubation; NT=Not tested; assay type: functional; outline: as §1
K562 = assay: In vitro growth inhibitory activity against K562 human chronic myelogenous leukemia cell line was determined; assay type: functional, cell-based
Outline: (§4)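 Cell growth inhibition measured in cultured tumour cells by MTT assay. IC50 derived from the growth inhibition.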

A2780 = assay: In vitro growth inhibitory activity against A2780 human ovarium carcinoma cell line was determined; assay type: functional, cell-based; outline: as §4

| Structure (SMILES) | Growth (Botrytis cinerea [1]) [%] | Activity (Saccharomyces cerevisiae) [mm] | Growth [2] [%] | Growth [3] [%] | Growth (Aspergillus niger [4]) [%] | Growth (Fusarium oxysporum [5]) [%] | Activity (Escherichia coli) [mm] | Activity (Candida albicans) [mm] | Activity (Bacillus subtilis) [mm] | Activity [6] [mm] | Activity (Staphylococcus aureus) [mm] | Growth (Globisporangium ultimum [7]) [%] | Growth (Aspergillus niger [8]) [%] | Growth (Thanatephorus cucumeris [9]) [%] | Growth (Thanatephorus cucumeris [10]) [%] | Growth (Globisporangium ultimum [11]) [%] | Growth (Botrytis cinerea [12]) [%] | Growth (Fusarium oxysporum [13]) [%] | Growth [14] [%] | also measured |
| --- | --- | --- | --- | --- | --- | --- | --- | --- | --- | --- | --- | --- | --- | --- | --- | --- | --- | --- | --- | --- |
| CCCCC/C=C/c1c(OC)cc(C)oc1=O | 100 | 0 | 100 | 42 | 95 | 11 | 0 | 0 | 20 | 0 | 0 | 61 | 90 | 47 | 100 | 75 | 53 | 56 | – | – |
| CCCCC/C=C/c1cc(C)oc(=O)c1 | 100 | 0 | 93 | 31 | 94 | 2 | 18 | 21 | 18 | 34 | 17 | 95 | 89 | 38 | 100 | 100 | 45 | 24 | – | – |
| CCCC/C=C/c1c(OC)cc(=O)oc1C | 100 | 15 | 92 | 34 | >95 | 7 | 18 | 18 | 17 | 31 | 15 | 100 | 68 | 41 | 93.4 | 100 | 33 | 35 | – | – |
| CCC/C=C/c1c(OC)cc(=O)oc1C | 100 | 10 | – | 43 | 90 | 8 | 17 | 11 | 16 | 20 | 0 | 100 | 82 | 50 | 100 | 100 | 39 | 35 | 100 | – |
| CCCCCC/C=C/c1c(OC)cc(C)oc1=O | 100 | 0 | 100 | 25 | 95 | 11 | 0 | 0 | 18 | 0 | 0 | 100 | 89 | 53 | 100 | 100 | 60 | 60 | – | IC50 (K562): 30.1 µM; IC50 (A2780): 30.3 µM |
| CCCC/C=C/c1cc(C)oc(=O)c1 | 100 | 0 | 100 | 30 | 95 | 2 | 18 | 24 | 18 | 40 | 0 | 96 | 92 | 36 | 100 | 100 | 44 | 25 | – | – |
| CCC/C=C/c1c(OC)cc(C)oc1=O | 100 | 0 | 100 | 43 | >95 | 8 | 21 | 0 | 18 | 13 | 0 | 67 | 93 | 44 | 100 | 80 | 56 | 48 | – | – |
| CCCCCC/C=C/c1c(OC)cc(=O)oc1C | 94 | 0 | – | 22 | 93 | 10 | 14 | 18 | 16 | 22 | 16 | 100 | 90 | 40 | 100 | 100 | 29 | 46 | 90 | IC50 (K562): 33.3 µM; IC50 (A2780): 26.9 µM |
| COc1cc(=O)oc(C)c1-c1ccc(C)cc1 | 100 | 0 | – | – | >95 | 10 | 6 | 0 | 8 | 20 | 0 | – | >90 | 61 | 100 | – | 49 | 54 | 100 | – |
